Screening results deposited in PubChem by several laboratories.
Sampled rows, rich in hits. Any-hit rate of the full collection: about 1.5%.
PPC-1+TRAIL kill – PPC-1 cancer cell killing with TRAIL present | 220,000 compounds, 0.41% hits | AID 1443 | cell killing (% activity), % at 4 µM or 5 µM | PPC-1 cells + TRAIL, ATPLite viability luminescence;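 active means cell killing above 50% in the first pass at 4 µM, then a duplicate retest at 5 µM averaging 50% or more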;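 further: plate controls were cells with TRAIL plus DMSO for no effect and medium-only wells lacking cells for full effect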
Platelet DG rel – modulates dense granule release in human platelets; human platelet-rich plasma, SFLLRN dense granule ATP release, luminescence; inhibition, %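 (compounds screened at 7.5 µM in platelet-rich plasma)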; 300,000 compounds, 0.22% hits; AID 1663;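 active means mean replicate score, as percent of positive control, at or above 50; inconclusive means mean below 50 but at least one replicate at or above 50; inactive means mean and every replicate below 50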
Lipid droplet – hepatic lipid droplet formation modulation; AML12 mouse hepatocytes, oleate lipid droplets, BODIPY imaging; inhibition, % at 6.5 µM; 240,000 compounds, 0.4% hits; AID 1656;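 active means lipid droplet intensity inhibited by at least 50%, with more than 500 cells counted; inconclusive means wells with under 300 cells, treated as cytotoxic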
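material = mouse AML12 hepatocyte cell line, fixed after treatment | also added = 100 µM oleic acid challenge | doses = compound at 6.5 µM only | schedule = overnight exposure | technique = Image-based BODIPY and DAPI two-channel analysis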
STAT3 inh-1 – inhibitors of IL-6 induced STAT3 signaling; inhibition, % at 5.5 µM; AID 862; U3A cells, IL-6 STAT3-luciferase reporter, luminescence; host cell line lacks STAT1; 190,000 compounds, 0.89% hits;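 active means inhibition above the mean inhibition across all screened compounds plus 3 SD, cut at about 44% in these data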;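 further: 0% = DMSO only wells and 100% = 100 µM nifuroxazide control wells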
H9c2 TAG inh – inhibitors of triacylglycerol accumulation. H9c2 cells, Nile Red lipid (TAG) fluorescence; cells loaded with 200 µM oleic acid. inhibition, % at 12.5 µM. 230,000 compounds, 0.66% hits;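 active means pattern-corrected inhibition of lipid staining of at least 50% with the nuclear-stain viability signal not falling by more than 50%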;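 further: 0% = DMSO wells and 100% = triacsin C control wells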
STAT1 blocker – inhibitors of IFN-gamma induced STAT1 signaling. AID 920. NIH 3T3 STAT1-luciferase reporter, luminescence. inhibition, % at 5.5 µM. 200,000 compounds, 0.35% hits;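 active means inhibition above a set limit, the mean inhibition across all tested compounds plus 3 SD, cut at about 34% in these data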;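 further: 0% = IFN-gamma with DMSO and 100% = IFN-gamma with 300 µM nifuroxazide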
STAT3 inh-2 – confirmation of STAT3 signaling inhibitors. AID 1265. U3A cells, IL-6 STAT3 luciferase reporter, luminescence; cell line lacks STAT1. 1,200 compounds, 45% hits. inhibition, % at 5.7 µM. shares compounds with STAT3 inh-1;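 active means inhibition above the hit cutoff computed for the primary STAT3 screen, cut at about 44% in these data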;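 further: 0% = IL-6 plus DMSO and 100% = IL-6 plus nifuroxazide control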
NFkB inh STAT3ct – NF-kappaB inhibition in STAT3 inhibitor counter-screen; inhibition, % at 5.7 µM; 1,200 compounds, 36% hits; shares compounds with STAT3 inh-1; HEK293T NF-kB luciferase reporter, TNF-alpha induced; AID 1308;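 active means inhibition above the mean of solvent-only control wells plus 3 SD, cutoff set per campaign, cut at about 13% in these data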;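 further: 0% = TNF-alpha with DMSO and 100% = TNF-alpha with MG high control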
STAT1 inh 2 – counter-screen for STAT3 inhibitors: STAT1 inhibition. shares compounds with STAT3 inh-1. 1,200 compounds, 27% hits. inhibition, % at 5.7 µM. NIH 3T3 STAT1-luciferase reporter, IFN-gamma induced, luminescence;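 active means inhibition above the mean plus 3 SD of solvent-only control wells, limit set per screening run, cut at about 16% in these data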;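 further: 0% = DMSO with IFN-gamma and 100% = nifuroxazide control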
An asterisk follows results filed as active; u = inconclusive; x = not tested or not shown.

SMILES	PPC-1+TRAIL kill	Platelet DG rel	Lipid droplet	STAT3 inh-1	H9c2 TAG inh	STAT1 blocker	STAT3 inh-2	NFkB inh STAT3ct	STAT1 inh 2
Cc1noc(C)c1S(=O)(=O)NC(=O)C1(C)CCN1C(=O)c1ccc(C2CCCCC2)cc1 (stereo unspecified)	x	x	x	x	-1	x	x	x	x
COc1ccc(NC(=O)Nc2ccc(Cc3ccncc3)cc2)cc1OC	11	0	x	16	10	-9	x	x	x
Clc1ccc(C(c2cccs2)N2CCNCC2)cc1 (stereo unspecified)	x	x	x	x	28	x	x	x	x
Cc1ccc(S(=O)(=O)N2C[C@@H](C)[C@]3(C2)[C@H](O)[C@H](OC(=O)NCc2ccccc2F)C[C@H]2C(=O)N(c4ccccc4)C(=O)[C@H]23)cc1	x	x	x	x	-2	x	x	x	x
O=c1c2ccccc2nc(N/N=C/c2ccc(O)cc2)n1O	2	25	9	52*	-7	24	31	16*	34*
COc1ccc(OC)c(CN2CCN(C(=O)c3cccc(S(=O)(=O)Nc4ccc(C)cc4)c3)CC2)c1	x	0	x	x	1	x	x	x	x
COc1cccc(-c2cnc3c(NC(C)=O)cc(-c4cccc(C(=O)NCCN(C)C)c4)cn23)c1	x	x	x	x	12	x	x	x	x
C=C(C)[C@@H]1CCC2(C(=O)O)CC[C@]3(C)[C@H](CC[C@@H]4[C@@]5(C)CCC(=O)C(C)(C)[C@@H]5CC[C@]43C)[C@@H]12 (stereo partly specified)	11	11	8	-7	11	-1	x	x	x
COc1ccc(NS(=O)(=O)c2cccc(NC(=O)c3ccc(Cl)nc3)c2)cc1	27	2	x	86*	-16	30	84*	38*	24*
Cc1cc(C(=O)OCC(=O)Nc2cccc(S(=O)(=O)N(C)C)c2)c2ccccc2n1	12	18	-9	47*	x	21	25	1	9
Nc1ccc(-c2cnc(-c3ccc(N)cc3)nc2)cc1	-10	-2	x	49*	20	-40	5	-33	-106
CSc1ccc(CN2CCN(C(=O)c3ccc([N+](=O)[O-])cc3)CC2)cc1	18	7	2	55*	-14	3	59*	13	-3
Cc1ccc(C(=O)Nc2ccccc2C(=O)NC(Cc2ccccc2)C(=O)O)cc1 (stereo unspecified)	16	-9	15	7	10	-3	x	x	x
CCC1CCCCN1C(=O)c1cc(COc2ccc3ncccc3c2)on1 (stereo unspecified)	15	-4	-90	85*	-36	26	83*	32*	21*
COc1ccc(C2(C)NC(=O)N(CC(=O)Nc3ccc4ccccc4c3)C2=O)cc1OC (stereo unspecified)	x	x	x	x	11	x	x	x	x
CCOC(=O)c1ccc(NC(=O)c2c(Cl)cc(C)nc2C)cc1	x	-1	-16	x	x	x	x	x	x
Cc1ccccc1OCCCCn1cnc2ccccc21	16	-5	19	61*	-21	9	52*	12	14
O=C(COc1ccc(Br)cc1Br)NC1CCCC1	20	-1	5	49*	8	-47	53*	-2	-43
Cc1cc(C(=O)CSc2nnc(-c3ccccc3)n2Cc2ccc3c(c2)OCO3)c(C)n1C	22	4	x	-1	14	-5	x	x	x
CC(C)(C)c1ccc(/C=N/Nc2ccc(C(=O)O)cc2)cc1	0	-2	-4	88*	4	74*	x	x	x
CCOc1ccc(NC(=O)C2CCCN(S(=O)(=O)c3ccc4c(c3)C(C)(C)C(=O)N4C)C2)cc1 (stereo unspecified)	x	x	x	x	-20	x	x	x	x
O=C(NCCOc1ccccc1)c1ccc2c(c1)OCO2	27	2	0	76*	x	19	39	26*	-20
CCCCn1c2c(c(=N)c3c1CCC3)CCC2	-3	x	x	53*	x	24	33	-1	22*
COC(=O)c1cn[nH]c1NC(=S)Nc1ccc(C)cc1Cl	18	3	x	50*	x	-76	10	-24	-170
CCCCn1c(N)c(N(CCOC)C(=O)C2CC(=O)N(c3ccc(CC)cc3)C2)c(=O)[nH]c1=O (stereo unspecified)	x	x	x	x	0	x	x	x	x
O=C(NCc1cccc(Cl)c1)c1cc(COc2ccc3ncccc3c2)on1	5	-19	0	45*	-15	28	62*	15*	21*
